Assays:
[1] = system: Rattus norvegicus; experiment: (§1) Rat rotation experiments were conducted to evaluate rational behavior of the rats by administering at a dose of […] oral; type: functional
[2] = system: Rattus norvegicus; experiment: as §1; type: functional; remark: listed apart in the source
[3] = molecular target: T1, 5-hydroxytryptamine receptor 1A (Rattus norvegicus, UniProt P19327); experiment: Binding affinity was evaluated by using [3H]8-OH-DPAT radioligand by using competitive binding assay on 5-hydroxytryptamine 1A receptor
T1 sequence (P19327 whole entry): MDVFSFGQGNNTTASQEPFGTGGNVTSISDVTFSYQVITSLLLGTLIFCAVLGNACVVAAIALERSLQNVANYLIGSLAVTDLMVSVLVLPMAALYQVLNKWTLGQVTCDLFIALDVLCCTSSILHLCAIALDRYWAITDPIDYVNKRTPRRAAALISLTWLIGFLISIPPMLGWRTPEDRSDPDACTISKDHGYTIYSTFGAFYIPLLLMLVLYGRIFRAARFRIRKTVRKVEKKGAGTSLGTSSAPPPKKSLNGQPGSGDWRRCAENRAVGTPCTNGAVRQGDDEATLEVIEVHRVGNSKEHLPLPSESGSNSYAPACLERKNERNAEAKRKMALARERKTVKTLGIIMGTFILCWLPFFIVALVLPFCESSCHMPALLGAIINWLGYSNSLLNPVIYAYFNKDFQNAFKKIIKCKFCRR
How it was run: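 Rat anterior cortex membranes, pelleted and preincubated 30 min at 37 °C in 50 mM Tris-HCl pH 7.7, 4 mM CaCl2, 10 μM pargyline. Label [3H]8-OH-DPAT, 800 pM final; nonspecific binding with 10 μM spiroxatrine. Ki derived from IC50 by Cheng-Prusoff; mean with SEM range.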

[4] = system: Rattus norvegicus; experiment: (§2) Rat rotation experiments were conducted to evaluate rational behavior of the rats by administering at a dose of […] subcutaneously; type: functional
[5] = system: Rattus norvegicus; experiment: as §2; type: functional; remark: listed apart in the source
[6] = system: Rattus norvegicus; experiment: as §1; type: functional; remark: listed apart in the source
[7] = system: Rattus norvegicus; experiment: Rat rotation experiments were conducted to evaluate rational behavior of the rats by administering at a dose of 0.41 umol/Kg subcutaneously; type: functional
How it was run: (§3)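 Rats with unilateral 6-hydroxydopamine lesions of the nigrostriatal bundle. Compound given subcutaneously or orally at the stated dose. Net contralateral rotations counted over 2 h after dosing and reported as mean ± SEM; negative values indicate ipsilateral turning.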

[8] = system: Rattus norvegicus; experiment: Rat rotation experiments were conducted to evaluate rational behavior of the rats by administering at a dose of 40 umol/kg oral; type: functional; how it was run: as §3
[9] = system: Rattus norvegicus; experiment: Rat rotation experiments were conducted to evaluate rational behavior of the rats by administering at a dose of 20 umol/kg oral; type: functional; how it was run: as §3
[10] = system: Rattus norvegicus; experiment: Rat rotation experiments were conducted to evaluate rational behavior of the rats by administering at a dose of 20.0 umol/Kg subcutaneously; type: functional; how it was run: as §3
[11] = system: Rattus norvegicus; experiment: Rat rotation experiments were conducted to evaluate rational behavior of the rats by administering at a dose of 0.2 umol/kg subcutaneously; type: functional; how it was run: as §3

Compound: CC(C)(C)C1Cc2c(ccc(O)c2O)[C@H](CN)O1 (stereo partly specified)
- Activity [1]: 932
- Activity [2]: 689
- Ki [3]: > 20 µM
- Activity [4]: 671
- Activity [5]: 661
- Activity [6]: 176

Compound: NC[C@@H]1OC(c2ccccc2)Cc2c1ccc(O)c2O (stereo partly specified)
- Activity [7]: 192
- Activity [8]: 1066
- Activity [9]: 326

Compound: NC[C@H]1O[C@@H](c2ccccc2)Cc2c1ccc(O)c2O
- Activity [10]: -24

Compound: NC[C@@H]1O[C@H](c2ccccc2)Cc2c1ccc(O)c2O
- Activity [11]: 348
